ChEMBL document CHEMBL4765441, “Design, synthesis and anti-cancer activity of pyrrole-imidazole polyamides through target-downregulation of c-kit gene expression” (Eur J Med Chem, 2020)
Calls of active or inactive are those of the source. The calls are words filed in the database; no cut-off is given here.

Columns and labels:
SGC-7901 [1] = test: Inhibition of cell migration in human SGC7901 cells at 1.5 uM incubated for 48 hrs by inverted fluorescence microscope based scratch wound healing assay; type: functional
Method in brief: (§1)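 20 × 10^4 cells per well grown to 80% confluence. Wound scratched with a pipette tip, washed twice with PBS and photographed under an inverted fluorescence microscope. Cells then held in serum-free medium with compound for 48 h. Migration measured as distance moved from the wound edge; mean ± SD, n = 3.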

A549 [2] = test: Induction of apoptosis in human A549 cells assessed as late apoptotic cells at 15 uM incubated for 36 hrs by Annexin V-FITC/propidium iodide staining-based flow cytometric analysis (reference value: 0.41 %); type: functional
A549 [3] = test: Induction of apoptosis in human A549 cells assessed as viable cells at 7.5 uM incubated for 36 hrs by Annexin V-FITC/propidium iodide staining-based flow cytometric analysis (reference value: 97.9 %); type: functional; settings: read-out: Activity
dsDNA = test: Binding affinity to 5'-AGGGGAGGCGAGGAGGGGCGTGGCCGG-3'/3'-TCCCCTCCGCTCCTCCCCGCACCGGCC-5' dsDNA (unknown origin) at 1:2 DNA:compound ratio by SYBR GOLD staining based EMSA; type: nucleic-acid assay; settings: Homo sapiens
Method in brief: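 Target 27-bp c-kit promoter duplex, annealed at 95 °C, then incubated overnight with or without compound in pH 7.4 buffer (10 mM Tris-HCl, 10 mM KCl, 0.1 mM EDTA). Mixtures run on 16% native polyacrylamide gel at 150 V for 3 h. Gels stained with SYBR Gold for 30 min and imaged on a gel documentation system.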

A549 [4] = test: Induction of morphological changes in human A549 cells assessed as membrane bulge at 15 uM incubated for 36 hrs by microscopic analysis; type: functional, cell-based
Method in brief: (§2)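 Cells seeded at 2 × 10^5 per well and grown 24 h. Medium then replaced with compound-containing medium. After 36 h co-culture, morphology inspected by light microscopy.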

GISTT1 [5] = test: Antiproliferative activity against human GIST-T1 cells; type: functional, cell-based
SGC-7901 [6] = test: Induction of apoptosis in human SGC7901 cells assessed as late apoptotic cells at 7.5 uM incubated for 36 hrs by Annexin V-FITC/propidium iodide staining-based flow cytometric analysis (reference value: 3.69 %); type: functional
MKN-45 = test: Antiproliferative activity against human MKN-45 cells assessed as reduction in cell viability incubated for 48 hrs by xCELLigence RTCA; type: functional, cell-based; settings: MKN-45, 48 h
SGC-7901 [7] = test: Induction of apoptosis in human SGC7901 cells assessed as viable cells at 15 uM incubated for 36 hrs by Annexin V-FITC/propidium iodide staining-based flow cytometric analysis (reference value: 93.2 %); type: functional; settings: read-out: Activity
A549 [8] = test: Induction of apoptosis in human A549 cells assessed as late apoptotic cells at 7.5 uM incubated for 36 hrs by Annexin V-FITC/propidium iodide staining-based flow cytometric analysis (reference value: 0.41 %); type: functional
[9] = Drug localization in nucleus of human SGC-7901 cells incubated for 24 hrs by Hoechst-33342 staining based confocal laser scanning microscopic analysis; type: ADME, subcellular; settings: sgc-7901, 24 h
Method in brief: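 SGC-7901 cells cultured 24 h, then given fluorescein-labeled polyamide (1.0, unit unclear) for 4 h. Medium replaced and culture continued 20 h. Live cells viewed at ×300, then fixed in 4% paraformaldehyde for 10 min. Nuclei stained with Hoechst 33342 for 5 min, PBS-washed, imaged by confocal laser scanning microscopy.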

A549 [10] = test: Induction of morphological changes in human A549 cells assessed as cell detachment at 15 uM incubated for 36 hrs by microscopic analysis; type: functional, cell-based; method in brief: as §2
A549 [11] = test: Down regulation of c-kit mRNA expression in human A549 cells at 7.5 uM incubated for 36 hrs by Western blot analysis; type: functional, cell-based; settings: in the assay text read “RT-PCR analysis” for “Western blot analysis”
Method in brief: (§3)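 Cells treated for 36 h. Total RNA quantified by Nanodrop and checked on 1.5% agarose with ethidium bromide. 400 ng RNA per one-step RT-PCR with c-kit-specific primers; reverse transcription 30 min at 50 °C, then 2 min at 94 °C. Normalized to β-actin; semi-quantitative.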

SGC-7901 [12] = test: Induction of apoptosis in human SGC7901 cells assessed as necrotic cells at 7.5 uM incubated for 36 hrs by Annexin V-FITC/propidium iodide staining-based flow cytometric analysis (reference value: 0.34 %); type: functional
A549 [13] = test: Induction of apoptosis in human A549 cells assessed as necrotic cells at 15 uM incubated for 36 hrs by Annexin V-FITC/propidium iodide staining-based flow cytometric analysis (reference value: 0.31 %); type: functional
Bel-7402 = test: Antiproliferative activity against human Bel-7402 cells assessed as reduction in cell viability incubated for 48 hrs by xCELLigence RTCA; type: functional, cell-based; settings: Bel-7402, 48 h
A549 [14] = test: Induction of apoptosis in human A549 cells assessed as viable cells at 15 uM incubated for 36 hrs by Annexin V-FITC/propidium iodide staining-based flow cytometric analysis (reference value: 97.9 %); type: functional; settings: read-out: Activity
SGC-7901 [15] = test: Induction of morphological changes in human SGC7901 cells assessed as appearance of round shaped cells at 7.5 uM incubated for 36 hrs by microscopic analysis; type: functional, cell-based; method in brief: as §2
GISTT1 [16] = test: Down regulation of c-kit gene expression at transcriptional level in human GIST-T1 cells; type: functional, cell-based
A549 [17] = test: Inhibition of cell migration in human A549 cells at 1.5 uM incubated for 48 hrs by inverted fluorescence microscope based scratch wound healing assay; type: functional; method in brief: as §1
SGC-7901 [18] = test: Antiproliferative activity against human SGC7901 cells assessed as reduction in cell viability incubated for 48 hrs by xCELLigence RTCA; type: functional, cell-based; settings: SGC-7901, 48 h
SGC-7901 [19] = test: Induction of morphological changes in human SGC7901 cells assessed as apoptotic body formation at 7.5 uM incubated for 36 hrs by microscopic analysis; type: functional, cell-based; method in brief: as §2
SGC-7901 [20] = test: Down regulation of c-kit mRNA expression in human SGC-7901 cells at 7.5 uM incubated for 36 hrs by Western blot analysis; type: functional, cell-based; settings: in the assay text read “RT-PCR analysis” for “Western blot analysis”; method in brief: as §3
SGC-7901 [21] = test: Induction of morphological changes in human SGC7901 cells assessed as cell detachment at 7.5 uM incubated for 36 hrs by microscopic analysis; type: functional, cell-based; method in brief: as §2
A549 [22] = test: Induction of apoptosis in human A549 cells assessed as early apoptotic cells at 7.5 uM incubated for 36 hrs by Annexin V-FITC/propidium iodide staining-based flow cytometric analysis (reference value: 1.41 %); type: functional
A549 [23] = test: Induction of apoptosis in human A549 cells assessed as early apoptotic cells at 15 uM incubated for 36 hrs by Annexin V-FITC/propidium iodide staining-based flow cytometric analysis (reference value: 1.41 %); type: functional
A549 [24] = test: Down regulation of c-kit gene expression in human A549 cells incubated for 36 hrs by Western blot analysis; type: functional, cell-based
Method in brief: (§4)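 Cells exposed to compound for 36 h, then lysed in RIPA and protein measured by BCA. 30 units of total protein separated by 10% SDS-PAGE, transferred to PVDF and blocked with 5% BSA. Primary antibodies, with β-tubulin as reference, at 4 °C; secondary 2 h; ECL detection. Bands quantified by densitometry, mean ± SD, n = 3.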

SGC-7901 [25] = test: Down regulation of c-kit gene expression in human SGC-7901 cells incubated for 36 hrs by Western blot analysis; type: functional, cell-based; method in brief: as §4
A549 [26] = test: Antiproliferative activity against human A549 cells assessed as reduction in cell viability incubated for 48 hrs by xCELLigence RTCA; type: functional, cell-based; settings: A549, 48 h

Activity (dsDNA): Active | IC50 (MKN-45): 7.41 µM | Drug uptake [9]: Active | IC50 (Bel-7402): 11.2 µM | IC50 (SGC-7901 [18]): 2.96 µM | IC50 (A549 [26]): 5.97 µM
Compound: CC(=O)Nc1cn(C)c(C(=O)Nc2cn(C)c(C(=O)Nc3cc(C(=O)Nc4cn(C)c(C(=O)NCCC(=O)Nc5cn(C)c(C(=O)Nc6cn(C)c(C(=O)NCC[C@@H](N)C(=O)Nc7cc(C(=O)Nc8cc(C(=O)NC[C@@H](O)CC(=O)Nc9cc(C(=O)Nc%10cn(C)c(C(=O)Nc%11cc(C(=O)Nc%12cc(C(=O)NCCC(=O)NCCCN(C)C)n(C)c%12)n(C)c%11)n%10)n(C)c9)n(C)c8)n(C)c7)n6)n5)n4)n(C)c3)n2)n1.Cl.Cl
inhibition at 1.5 µM (SGC-7901 [1]): 85.7% | Activity (A549 [2]): 19.6% | viability at 7.5 µM (A549 [3]): 60.5% | Activity (A549 [4]): Active | Activity (GISTT1 [5]): Active | Activity (SGC-7901 [6]): 10.2% | viability at 15 µM (SGC-7901 [7]): 43.6% | Activity (A549 [8]): 14.1% | Activity (A549 [10]): Active | Activity (A549 [11]): Active | Activity (SGC-7901 [12]): 0.92% | Activity (A549 [13]): 0.12% | viability at 15 µM (A549 [14]): 51.4% | Activity (SGC-7901 [15]): Active | Activity (GISTT1 [16]): Active | inhibition at 1.5 µM (A549 [17]): 83.8% | Activity (SGC-7901 [19]): Active | Activity (SGC-7901 [20]): Active | Activity (SGC-7901 [21]): Active | Activity (A549 [22]): 22.7% | Activity (A549 [23]): 28.9% | Activity (A549 [24]): Dose-dependent effect | Activity (SGC-7901 [25]): Dose-dependent effect
